Test results reported in ChEMBL document CHEMBL1139305, “Design, synthesis and pharmacological screening of novel antihypertensive agents using hybrid approach” (Bioorg Med Chem, 2009).
In brackets after ≈: the same amount, converted by molar mass. Activity calls are given as the source filed them. No cut-off for these calls is given here.

How the values were obtained:
Rattus norvegicus [1] = experiment: Cardiovascular effect in anaesthetized Wistar rat assessed as mean arterial pressure at 40 mg/kg, ip after 30 mins; format: functional, Artery; settings: route intraperitoneal
Procedure, shortened: (§1)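 Adult normotensive Wistar rats (250–300 g) under thiopental (60 mg/kg ip). Right carotid artery cannulated with a heparinised catheter (20 IU/mL in saline, flushed every 30 min) connected to a pressure transducer. Measurement began one hour after surgery. Compound given ip at 40 mg/kg in 0.5% methyl cellulose, with mean arterial pressure read at 0, 15, 30, 45 and 60 min.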

Rattus norvegicus [2] = experiment: Cardiovascular effect in anaesthetized Wistar rat assessed as mean arterial pressure at 40 mg/kg, ip after 15 mins; format: functional, Artery; settings: route intraperitoneal; procedure, shortened: as §1
Rattus norvegicus [3] = experiment: Cardiovascular effect in anaesthetized Wistar rat assessed as mean arterial pressure at 40 mg/kg, ip after 45 mins; format: functional, Artery; settings: route intraperitoneal; procedure, shortened: as §1
Rattus norvegicus [4] = experiment: Cardiovascular effect in anaesthetized Wistar rat assessed as mean arterial pressure at 40 mg/kg, ip after 60 mins; format: functional, Artery; settings: route intraperitoneal; procedure, shortened: as §1
Rattus norvegicus [5] = experiment: Vasorelaxation activity […] assessed as inhibition of norepinephrine-induced contraction of aorta ring at 0.1 mg/ml; format: functional
Procedure, shortened: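 Isolated Wistar rat aorta rings in physiological salt solution at 37 °C, gassed 95% O2/5% CO2, isometric tension, 60 min equilibration. After contraction plateau, test compound (0.1 mg/mL) added cumulatively; EC50 (g/mL) derived from cumulative concentration–response curves against norepinephrine.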

Rattus norvegicus [6] = experiment: Effect on heart rate in anesthetized Wistar rat assessed as number of Q-T-intervals at 40 mg/kg, ip after 30 mins by electrocardiography; format: functional; settings: route intraperitoneal
Procedure, shortened: (§2)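 Wistar rats (250–300 g) anaesthetised with thiopental 60 mg/kg ip, then given compound ip at 40 mg/kg in 0.5% aqueous methyl cellulose. ECG recorded by transducer, with heart rate (beats/min) and P–Q, QRS and Q–T intervals (ms) taken at 0, 15, 30, 45 and 60 min after dosing.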

Rattus norvegicus [7] = experiment: Effect on heart rate in anesthetized Wistar rat assessed as number of beats per minutes at 40 mg/kg, ip after 45 mins by electrocardiography; format: functional; settings: route intraperitoneal; procedure, shortened: as §2
Rattus norvegicus [8] = experiment: Effect on heart rate in anesthetized Wistar rat assessed as number of QRS complex at 40 mg/kg, ip after 30 mins by electrocardiography; format: functional; settings: route intraperitoneal; procedure, shortened: as §2
Rattus norvegicus [9] = experiment: Effect on heart rate in anesthetized Wistar rat assessed as number of Q-T-intervals at 40 mg/kg, ip after 15 mins by electrocardiography; format: functional; settings: route intraperitoneal; procedure, shortened: as §2
Rattus norvegicus [10] = species: Rattus norvegicus; experiment: NO release in Wistar rat by Griess reagent assay in presence of L-cysteine relative to control
Rattus norvegicus [11] = experiment: Effect on heart rate in anesthetized Wistar rat assessed as number of beats per minutes at 40 mg/kg, ip after 15 mins by electrocardiography; format: functional; settings: route intraperitoneal; procedure, shortened: as §2
Rattus norvegicus [12] = experiment: Effect on heart rate in anesthetized Wistar rat assessed as number of beats per minutes at 40 mg/kg, ip after 30 mins by electrocardiography; format: functional; settings: route intraperitoneal; procedure, shortened: as §2
Rattus norvegicus [13] = experiment: Effect on heart rate in anesthetized Wistar rat assessed as number of beats per minutes at 40 mg/kg, ip after 60 mins by electrocardiography; format: functional; settings: route intraperitoneal; procedure, shortened: as §2
Rattus norvegicus [14] = experiment: Effect on heart rate in anesthetized Wistar rat assessed as number of QRS complex at 40 mg/kg, ip after 45 mins by electrocardiography; format: functional; settings: route intraperitoneal; procedure, shortened: as §2
Rattus norvegicus [15] = experiment: Effect on heart rate in anesthetized Wistar rat assessed as number of P-Q-intervals at 40 mg/kg, ip after 45 mins by electrocardiography; format: functional; settings: route intraperitoneal; procedure, shortened: as §2
Rattus norvegicus [16] = experiment: Effect on heart rate in anesthetized Wistar rat assessed as number of P-Q-intervals at 40 mg/kg, ip after 60 mins by electrocardiography; format: functional; settings: route intraperitoneal; procedure, shortened: as §2
Rattus norvegicus [17] = experiment: Effect on heart rate in anesthetized Wistar rat assessed as number of P-Q-intervals at 40 mg/kg, ip after 15 mins by electrocardiography; format: functional; settings: route intraperitoneal; procedure, shortened: as §2
Rattus norvegicus [18] = experiment: Effect on heart rate in anesthetized Wistar rat assessed as number of Q-T-intervals at 40 mg/kg, ip after 45 mins by electrocardiography; format: functional; settings: route intraperitoneal; procedure, shortened: as §2
Rattus norvegicus [19] = experiment: Effect on heart rate in anesthetized Wistar rat assessed as number of Q-T-intervals at 40 mg/kg, ip after 60 mins by electrocardiography; format: functional; settings: route intraperitoneal; procedure, shortened: as §2
Rattus norvegicus [20] = experiment: Effect on heart rate in anesthetized Wistar rat assessed as number of P-Q-intervals at 40 mg/kg, ip after 30 mins by electrocardiography; format: functional; settings: route intraperitoneal; procedure, shortened: as §2
Rattus norvegicus [21] = experiment: Effect on heart rate in anesthetized Wistar rat assessed as number of QRS complex at 40 mg/kg, ip after 15 mins by electrocardiography; format: functional; settings: route intraperitoneal; procedure, shortened: as §2
Rattus norvegicus [22] = experiment: Effect on heart rate in anesthetized Wistar rat assessed as number of QRS complex at 40 mg/kg, ip after 60 mins by electrocardiography; format: functional; settings: route intraperitoneal; procedure, shortened: as §2
Rattus norvegicus [23] = experiment: Antiarrhythmic activity in anaesthetized Wistar rat assessed as decrease in BaCl2-induced cardiac rhythm disturbance at 40 mg/kg, ip 60 mins before arrhythmogen challenge; format: functional, organism-based; parameters: dose 40 mg/kg; settings: Heart
Procedure, shortened: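 Rats (thiopental 60 mg/kg ip anaesthesia) given test compound ip at 40 mg/kg, suspended in 0.5% aqueous methyl cellulose, 60 min before iv barium chloride (32 mg/kg) to evoke arrhythmia. Scored by reduction of rhythm disturbances (premature ventricular beats, ventricular tachycardia, fibrillation) and mortality.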

| EC50 (Rattus norvegicus [5]) | Compound | Activity (Rattus norvegicus [1]) | Activity (Rattus norvegicus [2]) | Activity (Rattus norvegicus [3]) | Activity (Rattus norvegicus [4]) | Activity (Rattus norvegicus [6]) | Activity (Rattus norvegicus [7]) | Activity (Rattus norvegicus [8]) | Activity (Rattus norvegicus [9]) | % NO release (Rattus norvegicus [10]) | Activity (Rattus norvegicus [11]) | Activity (Rattus norvegicus [12]) | Activity (Rattus norvegicus [13]) | Activity (Rattus norvegicus [14]) | Activity (Rattus norvegicus [15]) | Activity (Rattus norvegicus [16]) | Activity (Rattus norvegicus [17]) | Activity (Rattus norvegicus [18]) | Activity (Rattus norvegicus [19]) | Activity (Rattus norvegicus [20]) | also measured |
| --- | --- | --- | --- | --- | --- | --- | --- | --- | --- | --- | --- | --- | --- | --- | --- | --- | --- | --- | --- | --- | --- |
| 45.7 µg/mL (≈ 75.4 µM) | O=C(CO[N+](=O)[O-])NNC(=O)c1ccc(NCC(O)CN2C(=O)/C(=C/c3ccccc3O)S/C2=N/c2ccccc2)cc1 (centres undefined) | 72.44 mmHg | 82.91 mmHg | 64.32 mmHg | 76.24 mmHg | 74.4 | 279.28 | 22.4 | 73.2 | 0.29% | 298.24 | 291.85 | 294.57 | 23.4 | 54.6 | 52.8 | 51.4 | 75.4 | 72.8 | 54.2 | Activity (Rattus norvegicus [23]): Active; Activity (Rattus norvegicus [21]): 21.2; Activity (Rattus norvegicus [22]): 20.8 |
| 34.7 µg/mL (≈ 56.2 µM) | O=C(CO[N+](=O)[O-])NNC(=O)c1ccc(NCC(O)CN2C(=O)/C(=C/C=C/c3ccccc3)S/C2=N/c2ccccc2)cc1 (centres undefined) | 77.54 mmHg | 84.86 mmHg | 80.16 mmHg | 90.58 mmHg | 75.8 | 302.23 | 22.4 | 74.6 | 0.24% | 307.46 | 295.42 | 308.77 | 21.4 | 53.6 | 52.4 | 52.4 | 74.8 | 73.4 | 53.6 | Activity (Rattus norvegicus [21]): 21; Activity (Rattus norvegicus [22]): 20.4 |
| 32.4 µg/mL (≈ 53.3 µM) | O=C(CO[N+](=O)[O-])NNC(=O)c1ccc(NCC(O)CN2C(=O)/C(=C/c3ccc(O)cc3)S/C2=N/c2ccccc2)cc1 (centres undefined) | 68.96 mmHg | 79.52 mmHg | 63.34 mmHg | 77.31 mmHg | 76 | 258.51 | 21.4 | 74.8 | 0.3% | 290.03 | 272.68 | 278.31 | 22.4 | 56.2 | 54.8 | 55.2 | 77.2 | 74.4 | 56 | Activity (Rattus norvegicus [23]): Active; Activity (Rattus norvegicus [21]): 20.4; Activity (Rattus norvegicus [22]): 20.6 |
| 34.7 µg/mL (≈ 58.7 µM) | O=C(CO[N+](=O)[O-])NNC(=O)c1ccc(NCC(O)CN2C(=O)/C(=C/c3ccccc3)S/C2=N/c2ccccc2)cc1 (centres undefined) | 62.21 mmHg | 78.67 mmHg | 67.54 mmHg | 71.29 mmHg | 63.2 | 276.83 | 21.2 | 81.8 | 0.33% | 292.18 | 269.11 | 291.8 | 20.6 | 54.2 | 55.4 | 52.2 | 84.6 | 86.2 | 53.6 | Activity (Rattus norvegicus [23]): Active; Activity (Rattus norvegicus [21]): 19.4; Activity (Rattus norvegicus [22]): 21.6 |
| 28.2 µg/mL (≈ 46.6 µM) | Cc1ccc(/C=C2\S/C(=N/c3ccccc3)N(CC(O)CNc3ccc(C(=O)NNC(=O)CO[N+](=O)[O-])cc3)C2=O)cc1 (centres undefined) | 79.16 mmHg | 91.1 mmHg | 72.21 mmHg | 88.93 mmHg | 73.4 | 279.98 | 23.6 | 72.8 | 0.27% | 303.44 | 291.92 | 297.59 | 24 | 52 | 50.2 | 49.6 | 74.8 | 72.2 | 51.2 | Activity (Rattus norvegicus [21]): 23.2; Activity (Rattus norvegicus [22]): 22.8 |

Further lines, the compound ahead of its results:

| Compound | EC50 (Rattus norvegicus [5]) | Activity (Rattus norvegicus [1]) | Activity (Rattus norvegicus [2]) | Activity (Rattus norvegicus [3]) | Activity (Rattus norvegicus [4]) | Activity (Rattus norvegicus [6]) | Activity (Rattus norvegicus [7]) | Activity (Rattus norvegicus [8]) | Activity (Rattus norvegicus [9]) | % NO release (Rattus norvegicus [10]) | Activity (Rattus norvegicus [11]) | Activity (Rattus norvegicus [12]) | Activity (Rattus norvegicus [13]) | Activity (Rattus norvegicus [14]) | Activity (Rattus norvegicus [15]) | Activity (Rattus norvegicus [16]) | Activity (Rattus norvegicus [17]) | Activity (Rattus norvegicus [18]) | Activity (Rattus norvegicus [19]) | Activity (Rattus norvegicus [20]) | also measured |
| --- | --- | --- | --- | --- | --- | --- | --- | --- | --- | --- | --- | --- | --- | --- | --- | --- | --- | --- | --- | --- | --- |
| CC(C)NCC(O)COc1ccc(CC(N)=O)cc1 (centres undefined) [ATENOLOL] |  | 63.44 mmHg | 79.01 mmHg | 65.24 mmHg | 69.93 mmHg |  |  |  |  |  |  |  |  |  |  |  |  |  |  |  |  |
| O=C(CO[N+](=O)[O-])NNC(=O)c1ccc(NCC(O)CN2C(=O)/C(=C/c3ccc(F)cc3)S/C2=N/c2ccccc2)cc1 (centres undefined) | 49 µg/mL (≈ 80.5 µM) | 78.92 mmHg | 84.89 mmHg | 80.53 mmHg | 85.23 mmHg | 68.6 | 294.11 | 23.6 | 67.8 | 0.23% | 300.28 | 289.83 | 300.39 | 23.2 | 52.4 | 52.2 | 51.7 | 68.2 | 66.4 | 52.2 | Activity (Rattus norvegicus [21]): 22.8; Activity (Rattus norvegicus [22]): 22 |
| COc1cc(/C=C2\S/C(=N/c3ccccc3)N(CC(O)CNc3ccc(C(=O)NNC(=O)CO[N+](=O)[O-])cc3)C2=O)cc(OC)c1OC (centres undefined) | 60.3 µg/mL (≈ 88.5 µM) | 73.93 mmHg | 82.81 mmHg | 62.69 mmHg | 81.25 mmHg | 80.8 | 277.12 | 22 | 79.6 | 0.32% | 301.97 | 293.35 | 291.2 | 23.2 | 57.6 | 54.8 | 55 | 82.2 | 83.8 | 56.2 | Activity (Rattus norvegicus [21]): 21.2; Activity (Rattus norvegicus [22]): 22.8 |
| O=C(CO[N+](=O)[O-])NNC(=O)c1ccc(NCC(O)CN2C(=O)/C(=C/c3cccc([N+](=O)[O-])c3)S/C2=N/c2ccccc2)cc1 (centres undefined) | 141 µg/mL (≈ 222 µM) | 85.08 mmHg | 87.32 mmHg | 85.87 mmHg | 90.29 mmHg | 72.4 | 302.16 | 22.4 | 71.4 | 0.21% | 318.61 | 295.46 | 315.86 | 21.8 | 56.2 | 55.6 | 57 | 71.8 | 70.4 | 57.8 | Activity (Rattus norvegicus [23]): inactive; Activity (Rattus norvegicus [21]): 21.4; Activity (Rattus norvegicus [22]): 20.4 |
